Bioassay records as filed in PubChem BioAssay.
An excerpt weighted towards active compounds, which were near 3.1% of everything screened.
Myeloid diff MLP: induction of myeloid progenitor differentiation, primary screen, cell-based, flow cytometry, MLPCN library. ER-HoxA9 myeloid progenitors, lysozyme-GFP differentiation. calls only at 10 µM. 360,000 compounds, 1% hits. AID 624256, 2012;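 active = normalized GFP-positive differentiation at or above the plate's own cutoff, the solvent-only control mean plus 3 SD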;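 also: cells exposed to compound for four days before flow analysis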
CTSL1 counter: Fasciola hepatica cathepsin L1 inhibitors, primary screen, counter-screen for PFM18AAP inhibitor project, biochemical, QFRET, fluorogenic peptide substrate; inhibition, % at 5.96 µM; recombinant F. hepatica cathepsin L1, Z-Leu-Arg-MCA fluorescence; AID 1906, 2009; 300,000 compounds, 0.49% hits;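 active = inhibition above the mean of all tested compounds plus 3 SD, set per screening campaign, cut at about 17% in these data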;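 also: 0% = plate median of test compound wells and 100% = 1 µM Z-Phe-Ala-diazomethylketone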
core dimer inh: inhibitors of HCV core protein dimerization, primary screen, biochemical, TR-FRET, high-throughput | 300,000 compounds, 0.33% hits | TR-FRET GST/Flag-core106 dimerization, 1536-well | AID 1899, 2009 | inhibition, % at 5 µM;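 active = inhibition above the mean of all tested compounds plus 3 SD, set per screening campaign, cut at about 45% in these data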
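Assay system: GST-tagged and Flag-tagged HCV core protein residues 1-106 / Times: compound-protein-antibody incubation 4 h at 22.5 °C / Signal: time-resolved FRET, ex 340 nm, em 617 and 671 nm / Evaluation: % inhibition based on acceptor/donor emission ratio / Benchmarks: wells lacking GST-core106 and wells with excess unlabelled core106 / Repeats: singlicate, one well per compound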
NadD block: inhibitors of S. aureus NadD, primary screen, biochemical, colorimetric, uHTS; purified NadD enzyme, colorimetric absorbance read-out; 360,000 compounds, 0.78% hits; inhibition, % at 20 µM; Nicotinate-nucleotide adenylyltransferase NadD (Staphylococcus aureus N315); in the data active = inhibition above about 26%
PP5 primary: PP5 phosphatase inhibitors, primary screen, biochemical, fluorescence. 320,000 compounds, 0.18% hits. AID 1987, 2009. purified PP5c, OMFP substrate fluorescence. inhibition, % at 6.7 µM;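 active = inhibition above the campaign's mean inhibition across all tested compounds plus 3 SD, cut at about 9.5% in these data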;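 also: 0% = DMSO only and 100% = 100 µM cantharidin control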
Target sequence (P53041 whole entry, looked up): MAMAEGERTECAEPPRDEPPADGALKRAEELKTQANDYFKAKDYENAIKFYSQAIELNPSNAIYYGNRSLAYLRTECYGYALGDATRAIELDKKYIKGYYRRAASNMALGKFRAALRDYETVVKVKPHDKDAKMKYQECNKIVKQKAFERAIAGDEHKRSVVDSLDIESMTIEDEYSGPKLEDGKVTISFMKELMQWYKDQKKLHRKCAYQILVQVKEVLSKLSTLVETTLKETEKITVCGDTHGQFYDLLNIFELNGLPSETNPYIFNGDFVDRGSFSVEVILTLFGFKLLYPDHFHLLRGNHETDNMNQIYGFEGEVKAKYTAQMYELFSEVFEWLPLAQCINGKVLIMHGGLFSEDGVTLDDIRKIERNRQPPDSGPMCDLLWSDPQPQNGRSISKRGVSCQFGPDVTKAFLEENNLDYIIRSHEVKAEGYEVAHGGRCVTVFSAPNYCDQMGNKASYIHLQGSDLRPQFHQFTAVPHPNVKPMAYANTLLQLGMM
PP1 counter: PP1-alpha phosphatase inhibitors, primary screen, counter-screen for PP5 inhibitor project, biochemical, fluorescence, OMFP substrate, single point; Serine/threonine-protein phosphatase PP1-alpha catalytic subunit (Homo sapiens), P62136; purified PP1alpha; inhibition, % at 6.7 µM; AID 2235, 2010; 320,000 compounds, 0.9% hits;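 active = inhibition above the mean inhibition of all tested compounds plus 3 SD, computed separately for each screening campaign, cut at about 15% in these data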
NadD conf: inhibitors of S. aureus NadD, confirmation, biochemical, colorimetric, single concentration; shares compounds with NadD block; purified S. aureus NadD, colorimetric enzyme assay; inhibition, % at 20 µM; 2,000 compounds, 13% hits; AID 624309, 2012; in the data active = inhibition mostly above about 42%, no sharp cut-off; inactive = mostly below about 42%
Numbers without * were called inactive; i = inactive; ? = inconclusive; . = not tested or not shown.

SMILES	Myeloid diff MLP	CTSL1 counter	core dimer inh	NadD block	PP5 primary	PP1 counter	NadD conf
COc1ccc2[nH]c3c(c2c1)CCN1C(=O)C(CC(=O)NCCCN(C)C)C[C@H](C(=O)N2CCCCC2)[C@@]31C (stereo partly drawn)	i	.	.	-4	.	.	.
Cc1cc(=O)n2[nH]c(-c3ccsc3-n3c(C)ccc3C)cc2n1	i	-3	38	31*	3	16*	16
COc1cc(OC)cc(C(=O)N/N=C/c2ccc(OC)c(COc3ccc4ccccc4c3)c2)c1	i	4	39	40*	3	2	11
CCc1ccc2nc(N(CCCN(C)C)C(=O)c3ccc(C(=O)c4ccccc4)cc3)sc2c1	i	2	0	0	1	6	.
Cc1ccccc1-c1nc(CN2CCC(C(=O)NC3CC3)CC2)c(C)o1	i	-2	6	-3	0	0	.
CCOC(=O)C1=C(C)c2ccccc2N(C(=O)OC)C1(C)C(=O)OCC (stereo not drawn)	i	.	.	44*	.	.	69*
CC(=O)c1cccc(CN2CCCC(C(=O)Nc3ccc(-c4ccco4)cc3)C2)c1 (stereo not drawn)	i	0	22	32*	0	3	5
COc1cc(CC(=O)Nc2cc(S(=O)(=O)N3CCOCC3)ccc2N2CCCC2)cc(OC)c1OC	i	.	.	2	.	.	.
Cc1ccc(S(=O)(=O)N2CCOCC2)cc1NC(=O)COC(=O)c1ccc(Cl)nc1	i	.	.	-3	.	.	.
Cc1ccc([N+](=O)[O-])cc1S(=O)(=O)Nc1cccc(-c2ccc(N3CCCC3)nn2)c1	i	0	25	44*	3	7	55*
CCOc1ccc(-c2csc(/C(C#N)=C\c3ccc(O)c([N+](=O)[O-])c3)n2)cc1	i	6	23	48*	5	6	16
Cc1nn(CCc2nn[nH]n2)c2nc(-c3ccc(Br)cc3)cc(C(F)(F)F)c12	i	8	21	28*	3	7	42
O=C(/C=C/CCc1ccc2c(c1)OCO2)N1CCCCC1	i	.	.	2	.	.	.
Cc1cc(Cl)ccc1OCC(=O)Nn1c(C)ccc1C	i	-4	17	41*	2	0	4
O=C(Nc1cccc(-c2csc(Nc3ccccc3)n2)c1)c1cc([N+](=O)[O-])cc(C(F)(F)F)c1	i	4	18	37*	4	-1	9
CCOc1ccc2oc(C(=O)OCC(=O)N(CC(C)C)c3c(N)n(Cc4ccccc4)c(=O)[nH]c3=O)c(C)c2c1	i	.	.	40*	.	.	34
CCN(CC)C(=O)C1=C(C)N(CCCOC)C(=O)C(CC(=O)NC2CC2)C1 (stereo not drawn)	i	.	.	6	.	.	.
COc1ccccc1C(=O)NCCC(=O)N1CC=C(c2ccccc2)CC1	i	-3	4	42*	3	-3	8
COCc1cc(=O)n2[nH]c(-c3ccsc3-n3c(C)ccc3C)cc2n1	i	-1	10	56*	1	4	43*
CCCN1C(=O)/C(=C/c2ccc(N3CCOCC3)cc2)NC1=S	i	2	-15	-2	0	-3	.
CN(C)c1ccc(S(=O)(=O)N2CCCCC2)cc1NC(=O)CN1C(=O)NC2(CCCC2)C1=O	i	2	1	1	0	-1	.
COc1cc(/C=C/c2ccc3c(Br)cc(Br)c(O)c3n2)ccc1O	i	4	2	61*	-2	5	47
Cn1cc(C(=O)c2ccc(Cl)cc2Cl)cc1C(=O)N/N=C(\N)COc1ccc(Cl)cc1Cl	i	3	26	41*	2	8	29
Oc1ccc(Nc2nc(-c3cccs3)cs2)cc1	i	0	40	33*	1	7	62*
COc1ccccc1CCNS(=O)(=O)c1cc2c3c(c1)CCN3C(=O)CC2	i	2	-3	5	-2	-4	.
SMILES	Myeloid diff MLP	CTSL1 counter	core dimer inh	NadD block	PP5 primary	PP1 counter	NadD conf
Cn1c(N2CCOCC2)c(/C=N/OC(=O)c2ccc(F)cc2)c2ccccc21	?	1	6	-2	1	-1	.
COc1ccc(-c2cc(C(=O)N/N=C/c3ccc4c(c3)OCO4)c3ccccc3n2)c(OC)c1	i	-4	31	21	4	1	.
CC(=O)Nc1ccc(C(=O)CSc2nnc(-c3ccccc3F)n2CCc2ccccc2)cc1	i	.	.	8	.	.	.
CC(C)CC(C(=O)Nc1oc(-c2ccco2)c(-c2ccco2)c1C#N)N1C(=O)c2ccccc2C1=O (stereo not drawn)	i	2	20	48*	3	1	47*
Cc1ccc(Cn2c(C3CCCN3c3nc(-c4cc(Cl)c(N)c(Cl)c4)cs3)nc3cc(Cl)c(Cl)cc32)cc1 (stereo not drawn)	i	-1	10	51*	0	5	43*
CC1(c2nnnn2-c2ccc3c(c2)OCCO3)CCC(=O)N1C1CC1 (stereo not drawn)	i	.	.	-9	.	.	.
O=C(Nc1ccc(F)cc1)c1cc(Cl)sc1Cl	i	-2	-1	-4	0	0	.
O=C(c1cccc(S(=O)(=O)NCc2ccccc2)c1)N1CCN(c2ccc(F)cc2)CC1	i	.	.	-3	-1	-2	.
Cc1ccccc1Cn1c(C)c(C(=O)NCC(C)C)sc1=O	i	.	.	-2	.	.	.
CC(=O)Nc1ccc(S(=O)(=O)Nc2ccc(S(=O)(=O)N3CCCC3)cc2)cc1	i	-2	-4	-3	0	-5	.
CCCCN1CC2([N+](=O)[O-])C=CC(=O)C([N+](=O)[O-])(C1)C2CC(=O)c1ccccc1 (stereo not drawn)	i	1	22	3	3	4	.
CN(c1ccccc1)c1ccc(/C=C(/CCC(=O)O)c2nc3ccccc3s2)cc1[N+](=O)[O-]	i	.	.	43*	.	.	38
CC(=O)Oc1ccc(C(=O)[C@H]2[C@H]3C(=O)N(c4cccc5ccccc45)C(=O)[C@H]3[C@@H]3C=CC=NN32)cc1	?	0	52*	45*	1	13	24
Cc1cc2nc(/C=C/c3nc4cc(C)c(C)cc4[nH]3)[nH]c2cc1C	i	4	5	31*	3	12	-17
CCOc1ccc(N(C)Cc2cc(=O)oc3ccc(OCC)cc23)cc1	i	.	.	-2	.	.	.
